# Screening results (PubChem)
# S1P2 ag: agonists of human S1P2 receptor. S1P2-expressing cell line, agonist reporter read-out. O95136. hit rate 0.46% among 97,000. activation, % at 4.5 µM; in the data active means activation above about 16%;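 further: 0% = vehicle low control and 100% = maximal reference agonist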
# Target sequence (O95136 whole entry, looked up): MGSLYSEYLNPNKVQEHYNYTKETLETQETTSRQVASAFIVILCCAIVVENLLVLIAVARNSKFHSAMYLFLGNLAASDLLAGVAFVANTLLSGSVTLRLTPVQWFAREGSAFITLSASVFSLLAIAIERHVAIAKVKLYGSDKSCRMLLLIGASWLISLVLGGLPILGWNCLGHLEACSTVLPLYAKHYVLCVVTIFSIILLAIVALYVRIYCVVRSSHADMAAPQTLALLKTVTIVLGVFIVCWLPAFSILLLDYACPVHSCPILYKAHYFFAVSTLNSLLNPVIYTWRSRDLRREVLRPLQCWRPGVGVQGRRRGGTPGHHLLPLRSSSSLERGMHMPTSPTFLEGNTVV
# GALR2 antag: antagonists of human galanin receptor 2 (GALR2). GALR2-expressing cells, antagonist mode. inhibition, % at 4 µM. hit rate 0.39% among 140,000; in the data active means inhibition above about 27%;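 further: cells stimulated with galanin 1-16 at roughly its EC80; 0% = agonist challenge control and 100% = basal control without agonist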
# GALR2 agonist: activates the human galanin receptor 2; O43603; GALR2-expressing cells, agonist activation read-out; activation, % (concentration not given with the values); hit rate 0.48% among 140,000; in the data active means activation above about 5%, passing the limit was not always enough;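 further: 0% = vehicle buffer wells and 100% = reference agonist at full effect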
# S1P2 antag: blocks the human S1P2 receptor | inhibition, % at 5 µM | cell-based S1P2 antagonist assay, inhibition at 5 uM | O95136 | hit rate 0.21% among 97,000; in the data active means inhibition above about 45%;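 further: CRE beta-lactamase reporter cells expressing human S1P2 stimulated with S1P; 0% = agonist at EC80 alone and 100% = agonist plus reference antagonist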
# HIV Rev-RRE inh: disrupts HIV-1 Rev binding to RRE RNA | P05866 | Rev peptide-RRE RNA binding, FRET | inhibition, % at 8 µM | hit rate 0.79% among 97,000;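 active means inhibition above the screen-wide mean plus 3 SD, cut at about 35% in these data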;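 further: 0% = median DMSO wells and 100% = median Neomycin B control wells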
# Target sequence (P05866 whole entry, looked up): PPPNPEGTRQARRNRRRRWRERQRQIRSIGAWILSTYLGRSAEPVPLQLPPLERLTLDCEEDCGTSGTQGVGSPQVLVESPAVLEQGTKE
#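 Assay system: labelled RRE RNA duplex and labelled Rev peptide / Medium: HEPES pH 7.5 salt buffer with EDTA / Reagent: labelled Rev peptide / Schedule: 5 + 15 min at 25 °C / Signal: FRET, excitation 480 nm, emission 540 nm donor and 671 nm acceptor / Benchmarks: DMSO and neomycin B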
# * marks the source's active call; other numbers are inactive results; i = inactive; . = not tested or not shown; [ ] = dose if it differs, or a comment. In the library only some 1.6% were active in any assay of this set; here they are far more common.
SMILES,S1P2 ag,GALR2 antag,GALR2 agonist,S1P2 antag,HIV Rev-RRE inh
Cc1ccc(NC(=O)COC(=O)C2(c3ccc(Cl)cc3)CCCC2)cc1,.,7,1,.,.
CCN1CCC2(CC1)C(C#N)=C(N)Oc1c2sc2nc(C)cc(C)c12,-6,-2,-1,1,66*
Cc1cc(C)c2cc3c(N)c(C(=O)N4CCc5ccccc5C4)sc3nc2c1,-5,8,-1,10,72*
NC(=O)c1ccc(NC(=O)C2CCCO2)cc1 (stereo unspecified),219*,-2,-3,6,2
CC(C)[C@H](NC(=O)OC(C)(C)C)c1nnc(SCC(=O)Nc2ccc(Br)cc2)o1,-6,11,-2,12,8
COC(=O)c1cnn(-c2cc(Oc3ccccc3)ncn2)c1N,-5,0,-2,-8,4
O=C(NNc1nc2cc3c(cc2s1)OCO3)c1cccc(F)c1,.,-2,-1,.,.
COc1ccc2nc(Nc3nc4cc5c(cc4s3)OCO5)sc2c1,.,-6,6.8*,.,.
CCN(CC)c1nc(-c2ccc(Cl)cc2)cc(C(F)(F)F)c1C#N,-2,11,0,-5,8
COc1cc(C(=O)ON=C2C=C(C)C(=O)C(C)=C2)cc(OC)c1OC,.,-10,-1,.,.
COc1cc2c(C)nc3onc(-c4ccccc4)c3c2cc1OC,0,7,-1,-14,6
O=C(CCn1cnc2ccccc2c1=O)Nc1nc(-c2ccc(Br)cc2)cs1,.,-5,7.9*,.,.
COc1ccc2cc(S(=O)(=O)NCCCN3CCOCC3)ccc2c1,57*,5,-2,-3,0
CC1(C)C=C(c2ccc(C=O)s2)CC(C)(C)N1,-9,4,-1,1,9
O=C(NCCc1ccccc1)C(=O)N/N=C/c1ccc2c(c1)OCO2,7,7,0,-14,4
Cc1ccc(-n2ncc3c(N4CCN(c5ccccc5)CC4)ncnc32)c(C)c1,-4,8,0,60*,1
O=c1c(/C=C(\O)c2ccc(F)cc2)nc2ccccc2n1-c1ccccc1,-1,12,-2,34,127*[fluorescence artefact?]
CC(C)CC(NC(=O)c1ccc(Cl)cc1)C(=O)OCc1cc([N+](=O)[O-])cc2c1OCOC2 (stereo unspecified),.,-2,-2,.,.
Cc1ccc(-c2cc(C(=O)N3CCCc4ccccc43)c3ccccc3n2)cc1,-4,-2,-3,-16,4
CCc1nc(SCc2nc3ccccc3[nH]2)c2oc3ccccc3c2n1,36*,-4,0,-33,10
O=[N+]([O-])c1ccc(N2N=C(c3ccco3)CC2c2ccccc2)cc1 (stereo unspecified),-6,10,3,-5,76*[fluorescence artefact?]
O=c1c2ccccc2nc(-c2ccccc2)n1Cc1ccco1,33*,-9,-1,-4,1
O=C(Nc1ccc(N2CCOCC2)cc1)Nc1ccc2nc(-c3ccco3)c(-c3ccco3)nc2c1,0,32*,0,-8,11
CC(C(=O)OCC(=O)c1cccc([N+](=O)[O-])c1)N1C(=O)C2C3CCC(C3)C2C1=O (stereo unspecified),.,1,-1,.,.
Cc1ccc(C2CC(=O)N3CN(c4ccc(Br)cc4)CSC3=C2C#N)o1 (stereo unspecified),1,-10,-2,-12,45*
SMILES,S1P2 ag,GALR2 antag,GALR2 agonist,S1P2 antag,HIV Rev-RRE inh
CNc1nc(Nc2ccc(Br)cc2)nc(N)c1[N+](=O)[O-],.,7,5.3*,.,.
O=C(NCCC1=CCCCC1)C1CCN(C(=O)c2ccc(Br)cc2)CC1,.,-3,0,.,.
CCCOc1cc(N(CC)CC)ccc1/C=C(/C#N)c1nc2ccc(C)cc2[nH]1,0,25,-3,1,133*[fluorescence artefact?]
CC(=O)N(Cc1cc(=O)[nH]c2ccccc12)c1ccc(C)cc1,-6,-1,-1,i,6
N=c1c(C(=O)NCc2ccco2)cc2c(=O)n3ccccc3nc2n1Cc1ccc(Cl)cc1,29*,-23,5.2*,-37,19
CCCOC(=O)Nc1nc2ccccc2o1,-9,1,-2,1,38*
COc1cc(/C=C(\C#N)c2nc3ccc(C)cc3[nH]2)c([N+](=O)[O-])cc1OC,18*,8,-2,-3,9
COc1ccc(NS(=O)(=O)c2cc(OCC(N)=O)c(C)cc2Cl)cc1,.,10,-1,.,.
CC1CCc2sc(C(=O)N=Nc3c(O)[nH]c4ccccc34)cc2C1 (stereo unspecified),.,-17,0,.,.
CC1CCc2cccc3c2N1c1cc(C#N)c(C#N)cc1O3 (stereo unspecified),-6,6,-2,0,40*
O=C(c1cc(NC(=O)C23CC4CC(CC(C4)C2)C3)cc(NC(=O)C23CC4CC(CC(C4)C2)C3)c1)N1CCCCC1,-11,13,-2,74*,0
CCC(CC)=N/N=C/c1c(O)n(CC)c2cc(C3=NNC(=O)CC3)ccc12,-5,4,-1,-17,18
O=C(O)CCCNc1cc(N2CCC3(CC2)OCCO3)c2noc3c2c1C(=O)c1ccccc1-3,3,-6,-2,-30,122*[fluorescence artefact?]
CC(=O)[C@@H]1[C@@H]2C(=O)N(Cc3ccccc3)C(=O)[C@@H]2C2c3ccccc3C=CN21 (stereo partly specified),-7,-16,-1,-4,64*
CCN(Cc1nc2ccccc2c(=O)[nH]1)Cc1nc2cc(OC)c(OC)cc2c(=O)[nH]1,18*,-9,-1,-63,-2
N#C/C(=C/c1ccc(N2CCCCCC2)o1)c1ccc(F)cc1,-9,37*,-2,80*,73*
CC(=O)N/C(=C/c1ccc2c(c1)OCO2)C(=O)NCCO,.,3,0,.,.
COC(=O)c1cc2c(=O)n3ccccc3nc2n(C(C)C)c1=N,19*,-4,17*,-32,2
COCCCn1c(SCc2nc3ccccc3c(=O)[nH]2)nc2ccccc2c1=O,23*,-2,1,-32,2
Cc1oc2cc3oc(=O)c4c(c3cc2c1C)CCC4,-3,6,-3,6,4
CC(C)(C)c1nnc(SCC(=O)c2ccccc2)n(N)c1=O,.,-4,0,.,.
CCOc1cc(OCC)nc(S(C)(=O)=O)n1,.,-6,0,.,.
CCCc1nn(C)c(C(=O)Nc2ccccc2)c1Cl,.,1,0,.,.
Cc1[nH]n(-c2ccc([N+](=O)[O-])cc2)c(=O)c1C=NCCc1c(C)[nH]c2ccccc12,.,6,-1,.,.
